Test results reported in PMC9366314 (Acta Pharmaceutica Sinica. B, 2022).

Experiments:
MP41 xenograft = MP41 xenograft model; assay type: in vivo, nude BALB/c nu/nu mice; conditions: 21 days
Summary of the method: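 Nude BALB/c nu/nu mice (18–22 g, 6–8 weeks) bearing MP41 xenografts were randomised at n = 6/group. They received vehicle or test compound (5, 15 or 30 mg/kg/day) ip for 21 consecutive days. Body weight and tumour size were recorded every 2 days. Tumours were harvested on day 22 for weighing and H&E staining. Groups were compared by one-way ANOVA.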

92.1 cells [1] = assay: Transwell migration assay, 92.1; assay type: cell-based; conditions: 3, 10, and 20 μmol/L; 48 h
92.1 cells [2] = assay: Apoptosis assay by flow cytometry, 92.1; assay type: cell-based
92.1 cells [3] = assay: Cell cycle analysis by flow cytometry, 92.1; assay type: cell-based
92.1 cells [4] = assay: Rescue assay, siRNA GNAQ knockdown in 92.1 cells; assay type: cell-based; conditions: 10 and 20 μmol/L; 72 h
Summary of the method: (§1)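 Cells were transfected with siRNA against GNA11 (MP41) or GNAQ (92.1), or with a matching control siRNA. After 48 h, cells were reseeded at 3000 cells/well and cultured 18–24 h. They were then exposed to test compound for 72 h. CCK-8 was added for 2–4 h and absorbance read at 450 nm. Data are mean ± SEM, n = 3.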

[5] = system: MP41 cells (GNA11 Q209L mutation); assay: Cell proliferation inhibition assay; assay type: cell-based; conditions: MP41, 72 h, read-out: Antiproliferation (IC50, μmol/L) MP41
Summary of the method: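 Uveal melanoma cells were grown in RPMI-1640 with 10% FBS at 37 °C, 5% CO2. They were resuspended at 3 × 10^3 cells/mL, seeded and left overnight. Cells were exposed to a concentration series of test compound for 72 h. CCK-8 was added for 2–4 h and absorbance read at 450 nm. IC50 values were fitted from the curves and reported as mean ± SEM, n = 3.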

phosphorylated ERK = assay: Western blot of phosphorylated ERK in MP41 xenograft tumor tissues; assay type: in vivo, mice; conditions: testing dose
Summary of the method: (§2)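 Cells or xenograft tumour tissue were lysed in RIPA buffer with protease and phosphatase inhibitors. Lysates were cleared at 15,000 rpm, 4 °C for 15 min, and protein was quantified by BCA. Proteins were separated on 8%–12% SDS-PAGE, transferred to PVDF and blocked with 5% BSA. After primary and secondary antibodies, bands were detected by enhanced chemiluminescence.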

92.1 cells [6] = assay: Transwell invasion assay, 92.1; assay type: cell-based; conditions: 3, 10, and 20 μmol/L
MP41 cells [7] = assay: Clonogenic; assay type: cell-based; conditions: 1 and 3 μmol/L; 9 days
Summary of the method: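 MP41 cells were seeded at 4000 cells/well and left overnight. They were exposed to test compound for 9 days, with medium and compound renewed every three days. Colonies were fixed in 4% paraformaldehyde for 15 min, stained with crystal violet for 0.5 h and counted with a colony counter. Data are mean ± SEM, n = 3.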

[8] = Pharmacokinetic studies in ICR mice; assay type: in vivo; conditions: male, mouse, plasma
Summary of the method: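 Male ICR mice received test compound at 5 mg/kg iv or 15 mg/kg po. Samples were centrifuged at 6800×g, 2–8 °C for 6 min, stored at −80 °C and quantified by LC–MS/MS.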

MP41 cells [9] = assay: Rescue assay, siRNA GNA11 knockdown in MP41 cells; assay type: cell-based; conditions: 72 h
Summary of the method: as §1

Gαq/11 [10] = assay: AngII-induced intracellular Ca2+ release in HEK293-AT1R cells; assay type: cell-based; conditions: 100 μmol/L
Summary of the method: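 HEK293 cells overexpressing AT1R were loaded with Fluo-4 AM at 37 °C for 1 h, then pretreated with test compound for 0.5 h. AngII was added at a range of concentrations to build a dose–response curve. Fluorescence was read at 485/525 nm excitation/emission. Data are mean ± SEM, n = 3.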

MP41 cells [11] = assay: Transwell migration assay, MP41; assay type: cell-based; conditions: 3, 10, and 20 μmol/L; 48 h
Summary of the method: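 MP41 cells were seeded at 1 × 10^4 cells/well in Transwell upper chambers, with RPMI-1640 plus 20% FBS in the lower chamber, and left overnight. Test compound was added for 48 h. Cells left in the upper chamber were removed, and cells on the lower side were stained with crystal violet for 0.5 h and counted by microscope at ×40.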

[12] = Human liver microsome stability assay; assay type: in vitro ADME; conditions: liver microsomes, pH 7.4
Summary of the method: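 Test compound (1 μmol/L) was preincubated for 5 min at 37 °C with human liver microsomes (0.5 mg/mL) in 100 mmol/L potassium phosphate, pH 7.4, with 5 mmol/L MgCl2. Reactions were started with 1 mmol/L NADPH. Aliquots were quenched with acetonitrile containing internal standard at 0, 5, 15, 30 and 45 min, centrifuged and analysed by LC–MS/MS for half-life and intrinsic clearance.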

Gαq/11 [13] = assay: IP1 accumulation assay; assay type: cell-based; conditions: CHO-M1 cells, mean ± SEM (n = 3)
[14] = system: cleaved caspase-7, Bcl-2, and Mcl-1; assay: Western blot of apoptosis related proteins in UM cells; assay type: cell-based
Summary of the method: as §2

MP41 cells [15] = assay: Apoptosis assay by flow cytometry; assay type: cell-based; conditions: 48 h
Summary of the method: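 MP41 cells were seeded at 3 × 10^5 cells/well, left overnight, then exposed to test compound for 48 h. Washed cells were stained with Annexin V-FITC for 15 min, then with PI for 5 min. Samples were analysed by flow cytometry. Data are mean ± SEM, n = 3.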

Gαq/11 [16] = target: Gαq/11 (Homo sapiens, UniProt P50148); assay: Agonist; assay type: cell-based; conditions: HEK293-AT1R cells; different concentrations
Summary of the method: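 HEK293 cells transiently co-transfected with AT1R, Gαq-RLuc8, unlabeled Gβ1 and Gγ2-Venus, replated 24 h after transfection and cultured overnight. Cells were pretreated 1 h with test compound at several concentrations, then AngII was added, followed by coelenterazine as luciferase substrate. BRET between Gα and Gβγ was read on a plate reader. Runs were in triplicate, mean ± SEM (n = 3).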

Sequence of Gαq/11 (Homo sapiens, UniProt P50148) (P50148 whole entry): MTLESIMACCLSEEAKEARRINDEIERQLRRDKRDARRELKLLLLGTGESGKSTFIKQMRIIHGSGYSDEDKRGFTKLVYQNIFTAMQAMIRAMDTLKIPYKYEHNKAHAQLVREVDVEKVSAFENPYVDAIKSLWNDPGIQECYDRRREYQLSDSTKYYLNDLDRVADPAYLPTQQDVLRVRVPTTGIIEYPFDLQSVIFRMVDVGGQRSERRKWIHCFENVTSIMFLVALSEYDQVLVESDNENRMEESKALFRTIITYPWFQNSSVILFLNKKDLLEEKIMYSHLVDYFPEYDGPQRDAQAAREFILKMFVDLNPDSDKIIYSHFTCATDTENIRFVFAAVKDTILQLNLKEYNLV
Sequence of Gαq/11 (Homo sapiens, UniProt P50148) (P62873 2-340 partner limits assumed): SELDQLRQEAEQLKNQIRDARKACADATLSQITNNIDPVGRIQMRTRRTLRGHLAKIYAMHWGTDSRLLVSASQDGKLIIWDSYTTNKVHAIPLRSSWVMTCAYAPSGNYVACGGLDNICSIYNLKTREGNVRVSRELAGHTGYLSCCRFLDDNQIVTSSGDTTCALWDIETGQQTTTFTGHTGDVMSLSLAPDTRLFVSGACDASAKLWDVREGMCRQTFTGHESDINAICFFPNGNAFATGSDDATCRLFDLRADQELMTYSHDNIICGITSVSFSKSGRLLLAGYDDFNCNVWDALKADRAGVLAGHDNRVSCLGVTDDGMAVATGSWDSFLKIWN
Sequence of Gαq/11 (Homo sapiens, UniProt P50148) (P59768 2-68 partner limits assumed): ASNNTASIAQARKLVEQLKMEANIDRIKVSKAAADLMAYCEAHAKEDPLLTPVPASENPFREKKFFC

**Q.** With CN1CCC[C@H]1CN1CCn2cc(-c3ccccc3)nc2[C@@H]1CC1CCCCC1 [GQ262] as the molecule, how does the “Tumor growth inhibition (TGI)” value (MP41 xenograft; 5 mg/kg/day ip) read?
**A.** 55.2%

**Q.** And the “Tumor growth inhibition (TGI)” value (MP41 xenograft; 15 mg/kg/day ip)?
**A.** 82.8%

**Q.** What about the “Tumor growth inhibition (TGI)” value (MP41 xenograft; 30 mg/kg/day ip) of the same molecule?
**A.** 106.6%

**Q.** And the “Body weight of the mice” value (MP41 xenograft; 5, 15, 30 mg/kg/day ip)?
**A.** did not decline

**Q.** And the “Side effects during and after the treatment (H&E staining)” value (MP41 xenograft; 5, 15, 30 mg/kg/day ip)?
**A.** did not observe manifest side effects

**Q.** What about the 92.1 cell migration (92.1 cells [1]) of the same molecule?
**A.** remarkably and dose-dependently inhibited

**Q.** And the Apoptotic rate (92.1 cells [2]; 10 μmol/L)?
**A.** 9.34%

**Q.** What about the Apoptotic rate (92.1 cells [2]; 20 μmol/L) of the same molecule?
**A.** 17.5%

**Q.** What about the “Cellular proportion in G0/G1 phase” value (92.1 cells [3]; 10 μmol/L) of the same molecule?
**A.** 77.1%

**Q.** What about the “Cellular proportion in G0/G1 phase” value (92.1 cells [3]; 20 μmol/L) of the same molecule?
**A.** 83.5%

**Q.** And the “Antiproliferative activity on GNAQ knockdown 92.1 cells” value (92.1 cells [4])?
**A.** no inhibitory effect on proliferation

**Q.** What about the IC50 [5] of the same molecule?
**A.** 5.1 ± 0.6 µmol/L

**Q.** What about the “Phosphorylated ERK expression in tumor tissues” value (phosphorylated ERK) of the same molecule?
**A.** inhibited the phosphorylated ERK

**Q.** What about the 92.1 cell invasion (92.1 cells [6]) of the same molecule?
**A.** poor invasion

**Q.** What about the “Colony formation of MP41 cells” value (MP41 cells [7]) of the same molecule?
**A.** obviously blocked the colony formation

**Q.** And the AUC ([8]; iv, 5 mg/kg)?
**A.** 1620 ± 70 ng·h/mL

**Q.** And the Cmax ([8]; iv, 5 mg/kg)?
**A.** 2470 ± 192 ng/mL

**Q.** And the MRT ([8]; iv, 5 mg/kg)?
**A.** 1.1 ± 0.1 h

**Q.** And the Tmax ([8]; iv, 5 mg/kg)?
**A.** 0.08 h

**Q.** What about the Vd ([8]; iv, 5 mg/kg) of the same molecule?
**A.** 3.9 ± 0.4 L/kg

**Q.** And the clearance ([8]; iv, 5 mg/kg)?
**A.** 50.2 ± 2.1 mL/min/kg

**Q.** And the half-life ([8]; iv, 5 mg/kg)?
**A.** 1.8 ± 0.2 h

**Q.** And the AUC ([8]; po, 15 mg/kg)?
**A.** 2900 ± 358 ng·h/mL

**Q.** And the Cmax ([8]; po, 15 mg/kg)?
**A.** 1040 ± 267 ng/mL

**Q.** What about the MRT ([8]; po, 15 mg/kg) of the same molecule?
**A.** 3.1 ± 0.7 h

**Q.** And the Tmax ([8]; po, 15 mg/kg)?
**A.** 0.5 ± 0.4 h

**Q.** What about the bioavailability ([8]; po, 15 mg/kg) of the same molecule?
**A.** 59.5%

**Q.** What about the half-life ([8]; po, 15 mg/kg) of the same molecule?
**A.** 2.4 ± 0.7 h

**Q.** And the “Antiproliferative activity on MP41 (si#control)” value (MP41 cells [9]; 5 and 10 μmol/L)?
**A.** remarkable antiproliferative activity

**Q.** And the “Antiproliferative activity on MP41 (si#GNA11)” value (MP41 cells [9]; GNA11 knockdown)?
**A.** could not inhibit MP41 cell proliferation

**Q.** What about the “Effect on AngII-stimulated Ca2+ release” value (Gαq/11 [10]) of the same molecule?
**A.** obviously suppressed the Ca^2+ release

**Q.** And the MP41 cell migration (MP41 cells [11])?
**A.** remarkably and dose-dependently inhibited

**Q.** What about the CLint scaled at 1 μmol/L [12] of the same molecule?
**A.** 30.2 mL/min/kg

**Q.** And the half-life at 1 μmol/L [12]?
**A.** 0.958 h

**Q.** And the “IP1 inhibition at 10 μmol/L” value (Gαq/11 [13])?
**A.** 57.2 ± 1.9%

**Q.** And the “Bcl-2 and Mcl-1 levels” value [14]?
**A.** down-regulation

**Q.** And the “Cleaved caspase-7 level” value [14]?
**A.** up-regulation

**Q.** What about the Cell apoptosis (MP41 cells [15]; 3 μmol/L) of the same molecule?
**A.** 11.5%

**Q.** And the Cell apoptosis (MP41 cells [15]; 10 μmol/L)?
**A.** 16.0%

**Q.** And the “Effect on AngII-induced BRET signals” value (Gαq/11 [16])?
**A.** dose-dependently inhibitory efficacy on BRET signals
